Reference: PMC3736319 (Antiviral therapy, 2012)
Entries after “also recorded” stand apart in the source; their conditions may differ. Where two headings read alike, the source gives them in different places. One block for each compound: values may come before it.

Key:
[1] = assay type: in vivo, human (HIV-infected subjects); conditions: human, plasma, 400 mg
Procedure, shortened: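 HIV-infected adults on a steady-state nucleoside backbone (600 mg once daily, plus two NRTIs, no tenofovir) were randomized 1:1 to a crossover: boosted protease inhibitor 900/100 mg once daily or integrase inhibitor 400 mg twice daily, 14 days each. On days 15 and 29, after a standardized breakfast, serial plasma was drawn over 24 h (protease inhibitor, booster) or 12 h (integrase inhibitor) and measured by a validated assay. Non-compartmental linear–linear trapezoidal AUC0–24 or AUC0–12.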

[2] = Steady-state intracellular carbovir triphosphate; assay type: in vivo, human (HIV-infected subjects)
[3] = Steady-state plasma pharmacokinetics of abacavir; assay type: in vivo, human (HIV-infected subjects); conditions: for Change in plasma ABC concentrations: in the presence of raltegravir versus ABC alone
[4] = cited from earlier work
[5] = PBMC, ABC 600 mg once daily alone, steady state, n=19
[6] = in the presence of darunavir/ritonavir versus ABC alone
[7] = with darunavir/ritonavir versus ABC alone
[8] = with raltegravir versus ABC alone

- AUC(0-t) [1]: 2410 ng·h/mL
Compound: Cc1nnc(C(=O)NC(C)(C)c2nc(C(=O)NCc3ccc(F)cc3)c(O)c(=O)n2C)o1 [raltegravir]

- Intracellular CBV-TP Cmax, geometric mean (90% CI) [2, 5]: 329 (298, 450) fmol/million cells
- Intracellular CBV-TP Ctrough, geometric mean (90% CI) [2, 5]: 107 (96, 143) fmol/million cells
- Inter-individual variability in intracellular CBV-TP pharmacokinetic parameters ([2]; during coadministration of ABC and darunavir/ritonavir or raltegravir): > 43%
- Decrease in intracellular CBV-TP Ctrough [2, 6]: 32%
- Decrease in intracellular CBV-TP Ctrough ([2]; in the presence of raltegravir versus ABC alone, not statistically significant): 43%
- Intracellular CBV-TP Ctrough, GMR (90% CI) [2, 7]: 0.68 (0.48, 0.95)
- Intracellular CBV-TP Ctrough, GMR (90% CI) [2, 8]: 0.57 (0.33, 1.00)
Compound: Nc1nc(=O)c2ncn([C@H]3C=C[C@@H](COP(=O)(O)OP(=O)(O)OP(=O)(O)O)C3)c2[nH]1 [CBV-TP, carbovir 5′-triphosphate]
- Intracellular CBV-TP AUC0–24, geometric mean (90% CI) [2, 5]: 4,459 (4,060, 5,802) fmol•h/million cells
- Change in intracellular CBV-TP Cmax and AUC0–24 [2, 6]: no other significant change; also recorded: not significantly different
- Change in intracellular CBV-TP concentrations ([2]; in the presence of raltegravir versus ABC alone): did not lead to any significant alteration; also recorded: No significant changes

- AUC(0-t) ([3]; human, plasma, 600 mg): 13500 ng·h/mL
- Cmax ([3]; human, plasma, 600 mg): 4010 ng/mL
- concentration at 24 h ([3]; human, plasma, 600 mg): 4.3 ng/mL
- Decrease in plasma ABC AUC (exposure) [3, 6]: 27%
- Decrease in plasma ABC Cmax [3, 6]: 22%
- Decrease in plasma ABC Ctrough [3, 6]: 38%
- Change in plasma ABC concentrations [3]: No significant changes
- Change in plasma ABC concentrations ([3]; listed as abacavir): no changes
- Inter-individual variability in ABC Ctrough ([3]; plasma, across study phases): > 87%
- Plasma ABC Ctrough, GMR (90% CI) [3, 7]: 0.62 (0.50, 0.77)
- Plasma ABC Ctrough, GMR (90% CI) [3, 8]: 0.83 (0.62, 1.11)
Compound: Nc1nc(NC2CC2)c2ncn([C@H]3C=C[C@@H](CO)C3)c2n1 [ABC, abacavir]
- Decrease in ABC plasma exposure ([4]; in combination with boosted atazanavir): 17%
- Decrease in ABC plasma exposure ([4]; in combination with boosted lopinavir): 32%
- Decrease in ABC plasma exposure ([4]; in combination with boosted tipranavir): 40%
- Increase in ABC plasma exposure ([4]; with high doses of ethanol): 41%
